In ChEMBL document CHEMBL1142621, “Galloylglucosides from berries of Pimenta dioica” (J Nat Prod, 2000) one finds Activity data, which are given here for eight molecules.

Common to all, as to assay type: functional
Assay [1] can be described thus: DPPH radical scavenging activity at 80 uM after 30 mins by spectrophotometric assay. A digest of the protocol:
(§1)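 Compounds added to ethanolic DPPH radical solution (100 µM final). Mixtures were vortexed, then kept 30 min at 25 °C in a water bath in the dark. Remaining DPPH was read by absorbance at 517 nm. Scavenging = (A without compound − A with compound)/A without compound × 100. Means with SD from three independent experiments; column differences tested at p < 0.05.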
A general note: The DPPH test is a chemical assay of radical scavenging.

The nature of assay [2]: DPPH radical scavenging activity at 40 uM after 30 mins by spectrophotometric assay. A digest of the protocol: as §1
Assay [3] can be described thus: DPPH radical scavenging activity at 20 uM after 30 mins by spectrophotometric assay. In a few lines:
as §1

Assay [4] can be described thus: DPPH radical scavenging activity at 10 uM after 30 mins by spectrophotometric assay. In a few lines:
as §1

Assay [5] can be described thus: DPPH radical scavenging activity at 5 uM after 30 mins by spectrophotometric assay. In a few lines:
as §1

The nature of assay [6]: DPPH radical scavenging activity at 2.5 uM after 30 mins by spectrophotometric assay. A digest of the protocol:
as §1

Turning to `CC1=CC[C@@H](C(C)(C)O[C@@H]2O[C@H](COC(=O)c3cc(O)c(O)c(O)c3)[C@@H](O)[C@H](O)[C@H]2O)CC1`, the Activity in assay [1] was determined as 95.4%; in assay [2] it was 95.4%; in assay [3], 88.9%; in assay [4] it was 48.4%; in assay [5], 26.2%; in assay [6], 14.8%.
In the case of `C=CCc1ccc(O[C@@H]2O[C@H](COC(=O)c3cc(O)c(O)c(O)c3)[C@@H](O)[C@H](O)[C@H]2O)c(OC)c1`, the Activity is 95.7% in assay [1]; 95.2% in assay [2]; 95.2% in assay [3]; 60.9% in assay [4]; 31.7% in assay [5]; 15% in assay [6].
As for `Cc1cc(C(C)(C)C)c(O)c(C(C)(C)C)c1`, the Activity turned out to be 68% in assay [1]; 47.5% in assay [2]; 28.6% in assay [3]; 16.7% in assay [4]; 11.8% in assay [5]; 6.3% in assay [6].
For `COc1cc(CC(CO)O[C@@H]2O[C@H](COC(=O)c3cc(O)c(O)c(O)c3)[C@@H](O)[C@H](O)[C@H]2O)ccc1O` (mixture of isomers), the Activity in assay [1] stood at 95.6%; in assay [2], 95.3%; in assay [3], 92.4%; in assay [4], 56.9%; in assay [5] it was 33.1%; in assay [6], 17.7%.
For the molecule `C=CCc1cc(OC)c(O)c(O[C@@H]2O[C@H](COC(=O)c3cc(O)c(O)c(O)c3)[C@@H](O)[C@H](O)[C@H]2O)c1`, the Activity in assay [1] turned out to be 95.8%; in assay [2], 95.7%; in assay [3] it was 91.2%; in assay [4], 53.6%; in assay [5], 26.8%; in assay [6], 12.2%.
With `Cc1c(C)c2c(c(C)c1O)CC[C@@](C)(CCC[C@H](C)CCC[C@H](C)CCCC(C)C)O2`, the Activity came out at 95.8% in assay [1]; 95.7% in assay [2]; 48.8% in assay [3]; 23.4% in assay [4]; 14% in assay [5]; 8.3% in assay [6].
As for `CC1=CC[C@H](C(C)(C)O[C@@H]2O[C@H](COC(=O)c3cc(O)c(O)c(O)c3)[C@@H](O)[C@H](O)[C@H]2O)CC1`, the Activity in assay [1] is 95.3%; in assay [2] it was 95.3%; in assay [3], 90.1%; in assay [4], 46.2%; in assay [5], 24.5%; in assay [6], 12.9%.
Consider `O=C(O)c1cc(O)c(O)c(O)c1`, for which the Activity in assay [1] turned out to be 95.7%; in assay [2], 94.8%; in assay [3], 86.8%; in assay [4], 61.6%; in assay [5], 34.9%; in assay [6] it was 19%.
